Our source for the Activity and inhibition values is ChEMBL document CHEMBL5321214, “Targeting the multifaceted neurotoxicity of Alzheimer's disease by tailored functionalisation of the curcumin scaffold” (Eur J Med Chem, 2023).

Usually inhibition stands for the percentage by which the read-out fell short of the control.

The source made the active and inactive calls. No cut-off for these calls is given here.

Data set [1] relates to SH-SY5Y. Briefly: Antioxidant activity in human SH-SY5Y cells assessed as increase in intracellular GSH level at 2.5 uM incubated for 24 hrs by […] fluorescence analysis. The class given is functional. The gist of the method: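 SH-SY5Y (2×10^4 cells/well) grown 24 h, then exposed to 2.5 μM for 24 h at 37 °C. Fluorescent probe added 30 min at 37 °C; read at ex 355/em 460 nm. GSH (μM) from a GSH standard curve. Mean ± SEM of three experiments; one-way ANOVA with Dunnett's test.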

For data set [2], the system named is Microglia. The data set can be described thus: Cytotoxicity against Sprague-Dawley rat microglial cells assessed as effect on cell viability at 1 to 20 uM incubated for 24 hrs by MTT assay. The settings on record: dose 1-20 µM. Format: toxicity, cell-based. The gist of the method: (§1)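 Primary rat microglia, 6×10^4 cells/well, switched to serum-free medium 1 h before 24 h exposure (1–20 μM, DMSO ≤0.1%). MTT 0.18 mg/mL for 4 h at 37 °C, formazan dissolved in DMSO, absorbance 570 nm (reference 630 nm). Vehicle-treated cells = 100% viability.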

Data set [3] addresses Keap1/Nrf2 (Homo sapiens) (UniProt Q16236+Q14145). Briefly: Activation of Keap1/Nrf2 in human SH-SY5Y cells assessed as Nrf2 nuclear translocation by measuring increase in nuclear to cytosolic Nrf2 ratio at 2.5 uM incubated for 3 hrs by western blot analysis. Format: cell-based. The gist of the method: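 SH-SY5Y seeded 2×10^6 cells/dish, grown 24 h, then exposed 3 h at 37 °C, 5% CO2. Nuclear and cytosolic fractions immunoblotted for Nrf2, membranes stripped and reprobed for β-actin and lamin B1 as loading references. Mean ± SEM of three independent experiments; one-way ANOVA with Dunnett's test.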
On the technique in general: A western blot detects proteins with antibodies after separation by electrophoresis.

For data set [4], the system named is Microglia. The data set can be described thus: Antiinflammatory activity against Sprague-Dawley rat microglial cells assessed as inhibition of LPS-induced IL-1 beta production at 1 to 20 uM pretreated with compound for 1 hr followed by LPS stimulation for 24 hrs by ELISA. Format: functional, cell-based. The settings on record: dose 1-20 µM, time 25.0 hrs. The gist of the method:
(§2)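 Primary cortical rat microglia in DMSO (≤0.1%) or vehicle for 1 h, then 100 ng/mL LPS for 24 h. TNF-α and IL-1β in culture medium by ELISA against standard curves (pg/mL), expressed as % of LPS-stimulated cultures. Mean ± SEM of 3 independent experiments; one-way ANOVA, Holm-Sidak test.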

Data set [5] has as its target Amyloid-beta precursor protein (Homo sapiens) (UniProt P05067). Briefly: Anti-oligomeric activity against Abeta42 (unknown origin) assessed as depletion of the formation of toxic HMW Abeta42 oligomers at 5 uM measured at day 7 from sample solubilization by capillary electrophoresis assay. Conditions: time 7.0 day. The gist of the method: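 Aβ42 stock diluted to 221 μM in 20 mM sodium phosphate pH 7.4 containing compound (ethanol stocks 1.53 mM). Capillary electrophoresis: BGE 80 mM sodium phosphate pH 7.4, 30 mbar × 3 s hydrodynamic injection, +12 kV, 25 °C, 200 nm detection. Oligomers assigned by effective mobility; HMW oligomer peak quantified semiquantitatively as normalised area %.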

The test system of data set [6] is Microglia. Briefly: Antiinflammatory activity against Sprague-Dawley rat microglial cells assessed as downregulation of TNF-alpha mRNA expression at 10 uM pretreated with compound for 1 hr followed by LPS stimulation for 6 hrs by real-time PCR analysis. The class given is functional, cell-based. The settings on record: time 7.0 hrs. The gist of the method:
(§3)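 Primary cortical microglia (postnatal day 1 rat pups, shaken off mixed glial cultures, ~97% Iba1-positive). Compound (DMSO ≤0.1%) for 1 h, then 100 ng/mL ultra-pure E. coli LPS for 6 h. QIAzol RNA extraction, SuperScript IV reverse transcription, real-time PCR. Mean ± SEM, n = 3 in triplicate; one-way ANOVA, Holm-Sidak test.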
On the technique in general: Real-time PCR tracks product formation cycle by cycle.

Data set [7] is described as follows: Effect on TNF-alpha release in Sprague-Dawley rat microglial cells at 20 uM by ELISA. The class given is toxicity, cell-based. Conditions: microglia. The gist of the method: as §2
On the technique in general: An ELISA detects its analyte on a solid surface through an enzyme-linked reagent.

The test system of data set [8] is Microglia. Briefly: Antiinflammatory activity against Sprague-Dawley rat microglial cells assessed as downregulation of IL-1 beta mRNA expression at 10 uM pretreated with compound for 1 hr followed by LPS stimulation for 6 hrs by real-time PCR analysis. The class given is functional, cell-based. The settings on record: time 7.0 hrs. The gist of the method: as §3

Data set [9] concerns Microglia. Briefly: Antiinflammatory activity against Sprague-Dawley rat microglial cells assessed as inhibition of LPS-induced TNF-alpha production at 1 to 20 uM pretreated with compound for 1 hr followed by LPS stimulation for 24 hrs by ELISA. Format: functional, cell-based. The settings on record: dose 1-20 µM, time 25.0 hrs. The gist of the method:
as §2

Data set [10] is described as follows: Effect on IL-1 beta release in Sprague-Dawley rat microglial cells at 20 uM by ELISA. The class given is toxicity, cell-based. Conditions: microglia. The gist of the method: as §2
Data set [11] deals with SH-SY5Y. Briefly: Cytotoxicity against human SH-SY5Y cells assessed as effect on cell viability at 1.25 to 40 uM incubated for 24 hrs by MTT assay. The class given is toxicity, cell-based. Conditions: dose 1.25-40 µM. The gist of the method:
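SH-SY5Y, 2×10^4 cells/well, grown 24 h then exposed 24 h (1.25–40 μM) at 37 °C, 5% CO2. MTT 0.5 mg/mL in HBSS for 2 h, washed, formazan dissolved in isopropanol, read at 570 nm (reference 690 nm).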

Data set [12] relates to SH-SY5Y. Briefly: Antioxidant activity in human SH-SY5Y cells assessed as reduction in intracellular ROS formation at 2.5 uM incubated for 24 hrs followed by incubation with t-BuOOH for 30 mins by H2DCF-DA staining based fluorescence analysis. The class given is functional. Conditions: time 24.5 hrs. The gist of the method: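 SH-SY5Y (2×10^4 cells/well) exposed to 2.5 μM for 24 h, loaded with H2DCF-DA 30 min at room temperature, probe removed, then challenged with 50 μM t-BuOOH 30 min at room temperature. Fluorescence ex 485/em 535 nm, expressed as % ROS increase. Three independent experiments; one-way ANOVA with Dunnett's test.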

The subject of data set [13] is Microglia. The data set can be described thus: Antiinflammatory activity against Sprague-Dawley rat microglial cells assessed as downregulation of NLRP3 mRNA expression at 10 uM pretreated with compound for 1 hr followed by LPS stimulation for 6 hrs by real-time PCR analysis. Format: functional, cell-based. The settings on record: time 7.0 hrs. The gist of the method: as §3

Data set [14] relates to Microglia. The data set can be described thus: Cytotoxicity against Sprague-Dawley rat microglial cells assessed as decrease in cell viability at 20 uM incubated for 24 hrs by MTT assay. The class given is toxicity, cell-based. The gist of the method: as §1
A short description of data set [15]: Effect on TNF-alpha release in Sprague-Dawley rat microglial cells at 10 uM by ELISA. Format: toxicity, cell-based. Conditions: microglia. The gist of the method: as §2
Data set [16] has as its system Microglia. The data set can be described thus: Antiinflammatory activity against Sprague-Dawley rat microglial cells assessed as inhibition of LPS-induced IL-1 beta production at 1 to 10 uM pretreated with compound for 1 hr followed by LPS stimulation for 24 hrs by ELISA. The settings on record: dose 1-10 µM, time 25.0 hrs. Format: functional, cell-based. The gist of the method: as §2

Data set [17] can be described thus: Effect on IL-1 beta release in Sprague-Dawley rat microglial cells at 10 uM by ELISA. The settings on record: microglia. The class given is toxicity, cell-based. The gist of the method:
as §2

Data set [18] deals with Microglia. Briefly: Antiinflammatory activity against Sprague-Dawley rat microglial cells assessed as inhibition of LPS-induced TNF-alpha production at 1 to 10 uM pretreated with compound for 1 hr followed by LPS stimulation for 24 hrs by ELISA. The class given is functional, cell-based. The settings on record: dose 1-10 µM, time 25.0 hrs. The gist of the method:
as §2

Sequence of Amyloid-beta precursor protein (Homo sapiens) (P05067 whole entry): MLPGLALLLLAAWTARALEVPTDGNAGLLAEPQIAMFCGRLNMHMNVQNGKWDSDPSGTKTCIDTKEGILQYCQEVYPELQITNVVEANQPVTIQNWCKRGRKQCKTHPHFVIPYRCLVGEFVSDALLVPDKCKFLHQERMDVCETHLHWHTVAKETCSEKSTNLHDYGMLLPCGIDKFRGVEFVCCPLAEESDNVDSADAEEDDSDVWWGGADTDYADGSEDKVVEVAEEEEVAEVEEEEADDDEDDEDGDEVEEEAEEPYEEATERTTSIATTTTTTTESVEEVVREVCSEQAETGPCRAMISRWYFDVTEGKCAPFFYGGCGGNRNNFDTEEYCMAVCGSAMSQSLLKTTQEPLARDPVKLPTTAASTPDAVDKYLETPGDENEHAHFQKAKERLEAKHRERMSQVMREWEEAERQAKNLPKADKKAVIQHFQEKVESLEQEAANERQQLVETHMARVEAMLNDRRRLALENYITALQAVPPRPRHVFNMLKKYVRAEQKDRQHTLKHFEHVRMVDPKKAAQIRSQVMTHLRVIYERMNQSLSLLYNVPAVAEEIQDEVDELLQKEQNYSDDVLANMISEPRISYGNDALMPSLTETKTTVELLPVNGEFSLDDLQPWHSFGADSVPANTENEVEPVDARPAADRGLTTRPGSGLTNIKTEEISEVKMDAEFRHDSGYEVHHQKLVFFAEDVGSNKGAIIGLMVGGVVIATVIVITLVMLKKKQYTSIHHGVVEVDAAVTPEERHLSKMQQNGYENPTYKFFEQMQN
Sequence of Keap1/Nrf2 (Homo sapiens) (Q14145 whole entry, looked up): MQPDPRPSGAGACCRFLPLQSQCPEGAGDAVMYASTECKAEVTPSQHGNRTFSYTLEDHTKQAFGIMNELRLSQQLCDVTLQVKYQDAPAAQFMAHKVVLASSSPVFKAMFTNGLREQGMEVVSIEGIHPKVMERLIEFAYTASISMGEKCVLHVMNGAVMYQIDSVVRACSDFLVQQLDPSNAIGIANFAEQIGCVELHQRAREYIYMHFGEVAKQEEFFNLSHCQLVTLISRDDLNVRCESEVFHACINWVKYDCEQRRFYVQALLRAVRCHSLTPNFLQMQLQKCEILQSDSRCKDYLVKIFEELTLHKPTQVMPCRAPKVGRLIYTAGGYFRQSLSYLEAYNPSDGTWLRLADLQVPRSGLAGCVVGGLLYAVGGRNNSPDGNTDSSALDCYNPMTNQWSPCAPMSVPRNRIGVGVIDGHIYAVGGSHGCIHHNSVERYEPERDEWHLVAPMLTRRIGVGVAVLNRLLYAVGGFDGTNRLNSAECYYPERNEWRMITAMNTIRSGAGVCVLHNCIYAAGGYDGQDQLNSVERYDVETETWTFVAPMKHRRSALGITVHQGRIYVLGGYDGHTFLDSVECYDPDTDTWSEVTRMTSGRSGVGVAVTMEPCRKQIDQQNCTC
Sequence of Keap1/Nrf2 (Homo sapiens) (Q16236 whole entry, looked up): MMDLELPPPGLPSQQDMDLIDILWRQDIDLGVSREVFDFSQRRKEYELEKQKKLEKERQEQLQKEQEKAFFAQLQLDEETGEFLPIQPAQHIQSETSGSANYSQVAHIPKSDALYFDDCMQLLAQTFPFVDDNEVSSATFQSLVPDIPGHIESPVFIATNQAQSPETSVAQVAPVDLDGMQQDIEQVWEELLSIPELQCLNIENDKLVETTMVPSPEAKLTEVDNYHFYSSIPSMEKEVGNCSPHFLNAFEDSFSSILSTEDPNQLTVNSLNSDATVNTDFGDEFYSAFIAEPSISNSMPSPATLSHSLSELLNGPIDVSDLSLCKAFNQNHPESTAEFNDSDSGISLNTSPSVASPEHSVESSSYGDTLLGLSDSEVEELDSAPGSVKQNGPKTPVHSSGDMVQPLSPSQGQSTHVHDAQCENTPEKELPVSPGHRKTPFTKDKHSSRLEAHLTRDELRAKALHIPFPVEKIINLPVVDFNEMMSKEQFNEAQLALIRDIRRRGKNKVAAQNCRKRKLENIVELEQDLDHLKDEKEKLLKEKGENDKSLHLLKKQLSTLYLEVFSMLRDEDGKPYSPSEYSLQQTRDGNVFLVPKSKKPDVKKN

Turning to `COc1ccc(/C=C/C(=O)/C=C(O)/C=C/c2ccc(OC)cc2)cc1`, the result (in the data set on SH-SY5Y [1]; in [3]; in the data set with Microglia [4]; in [5]; in the data set on Microglia [6]; in the data set with Microglia [8]) was inactive. The outcome in the data set on Microglia [9], with SH-SY5Y [12] and with Microglia [13] was inactive. Further, the Activity result (in the data set on Microglia [2]; in data set [7]; in [10]; with SH-SY5Y [11]) was “Non-Toxic” each time.

With `CCOC(=O)C/C(C(=O)/C=C/c1ccc(OC)cc1)=C(O)\C=C\c1ccc(OC)cc1`, the result in the data set with SH-SY5Y [1], with Microglia [4], in the data set with Microglia [6], in the data set on Microglia [8], with Microglia [9] and in the data set on Microglia [13] was Active. The Activity entry (in the data set with Microglia [2]; in [7]; in data set [10]; in the data set on SH-SY5Y [11]) was “Non-Toxic” in each case. Further, the outcome in [3] and in data set [5] was inactive. For the same compound, the inhibition at 2.5 µM in the data set with SH-SY5Y [12] came out at 38%.

`COc1ccc(/C=C/C(=O)/C(CC(=O)O)=C(O)/C=C/c2ccc(OC)cc2)cc1` (mixture of isomers): the Activity result (with Microglia [2]; in data set [7]; in data set [10]) was “Non-Toxic” in each case. The result in the data set with Microglia [4] and with Microglia [9] was inactive.

As to `COc1ccc(/C=C/C(=O)/C(CC(=O)OC(C)(C)C)=C(O)/C=C/c2ccc(OC)cc2)cc1`, the Activity result is “Toxic” in the data set on Microglia [14], “Non-Toxic” in [15] and “Non-Toxic” in [17]. Besides, the outcome in the data set on Microglia [16] and in the data set on Microglia [18] was Active.

Regarding `COc1cc(/C=C/C(=O)CC(=O)/C=C/c2ccc(O)c(OC)c2)ccc1O` [CURCUMIN], the values for the Activity entry (in the data set with Microglia [14]; in data set [15]; in data set [17]) were “Toxic”, “Non-Toxic” and “Non-Toxic”, respectively. For the same compound, the result (in [5]; in the data set on Microglia [6]; in the data set with Microglia [16]; in the data set on Microglia [8]; in the data set with Microglia [18]; in the data set on Microglia [13]) was Active.
